Measured values as given in ChEMBL document CHEMBL1146375, “Synthetic studies on novel benzimidazolopeptides with antimicrobial, cytotoxic and anthelmintic potential” (2007).
≈ marks a conversion by molar mass, not a printed value. Residues, ends and D or L forms follow the SMILES beside them. *: point of attachment. X3 = Cc1cc2nc(-c3c(I)cc(C(=O)*)cc3I)[nH]c2cc1C

Columns and labels:
Staphylococcus aureus [1] = experiment: Antibacterial activity against Staphylococcus aureus NCIM 2079 after 18 hrs by disc diffusion method; assay type: functional
Summary of the method: (§1)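 Modified Kirby-Bauer disc diffusion. Plates inoculated with spore suspension (about 6 × 10⁴ spores mL^-1). Sterile 6 mm paper discs carried test samples at 10 mg mL^-1; ciprofloxacin disc as reference, DMF disc as negative control. Plates held 18 h at 37 °C. Inhibition zone diameters (mm) averaged over triplicate sets.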

Candida albicans [2] = experiment: Antifungal activity against Candida albicans MUCC 29 after 48 hrs by disc diffusion method; assay type: functional
Summary of the method: (§2)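 Agar well diffusion on plates inoculated with spore suspension in normal saline from cultures on Sabouraud's broth. Wells punched and loaded with test samples or griseofulvin at 10 mg mL^-1, with DMSO as negative control. Incubated 48 h at 37 °C.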

Candida albicans [3] = experiment: Antifungal activity against Candida albicans MUCC 29 after 48 hrs by tube dilution method; assay type: functional
Summary of the method: (§3)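 Tube dilution MIC as for bacteria (seven concentrations, 200–3.1 […]), with DMSO in place of DMF. Tubes inoculated with fungal culture and incubated 48 h at 37 °C. MIC read from presence or absence of growth.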

Microsporum audouinii [4] = experiment: Antifungal activity against Microsporum audouinii MUCC 545 after 48 hrs by tube dilution method; assay type: functional; summary of the method: as §3
Bacillus subtilis [5] = experiment: Antibacterial activity against Bacillus subtilis NCIM 2063 after 18 hrs by tube dilution method; assay type: functional; details: NCIM 2063, 18 h
Summary of the method: (§4)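 Tube dilution MIC. Stock diluted in sterile broth to seven concentrations from 200 to 3.1 […]. Each tube inoculated with one loopful of test bacterium and incubated 18 h at 37 °C. MIC read from presence or absence of growth.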

Trichophyton benhamiae [6] = experiment: Antifungal activity against Trichophyton mentagrophytes MUCC 665 after 48 hrs by tube dilution method; assay type: functional, Arthroderma benhamiae; summary of the method: as §3
Staphylococcus aureus [7] = experiment: Antibacterial activity against Staphylococcus aureus NCIM 2079 after 18 hrs by tube dilution method; assay type: functional; details: NCIM 2079, 18 h; summary of the method: as §4
Pontoscolex corethrurus [8] = experiment: Anthelmintic activity against Pontoscolex corethrurus ICARBC 408 assessed as mean paralyzing time; assay type: functional
Summary of the method: (§5)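 Earthworms exposed to test suspensions at 2 mg mL^-1 (0.2% w/v), made by triturating compound with Tween 80 (0.5%) and distilled water, then mechanically stirred 30 min. Mebendazole suspension prepared alike as reference. Paralysis and death times recorded; death confirmed by no movement in 50 °C water. Means from triplicate sets.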

Pseudomonas aeruginosa [9] = experiment: Antibacterial activity against Pseudomonas aeruginosa NCIM 2034 after 18 hrs by disc diffusion method; assay type: functional; summary of the method: as §1
Pseudomonas aeruginosa [10] = experiment: Antibacterial activity against Pseudomonas aeruginosa NCIM 2034 after 18 hrs by tube dilution method; assay type: functional; details: NCIM 2034, 18 h; summary of the method: as §4
Eudrilus [11] = experiment: Anthelmintic activity against Eudrilus sp. assessed as mean death time; assay type: functional
Summary of the method: (§6)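 Earthworms exposed to test suspensions at 2 mg mL−1, prepared by triturating compound with Tween 80 (0.5%) and distilled water, stirring 30 min, then diluting to 0.2% w/v. Mebendazole suspension was made the same way. Death was confirmed by moving worms into 50 °C warm water and looking for movement. Mean death time (min) taken from triplicate sets.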

Trichophyton benhamiae [12] = experiment: Antifungal activity against Trichophyton mentagrophytes MUCC 665 after 48 hrs by disc diffusion method; assay type: functional, Arthroderma benhamiae; summary of the method: as §2
Eudrilus [13] = experiment: Anthelmintic activity against Eudrilus sp. assessed as mean paralyzing time; assay type: functional; summary of the method: as §5
[14] = Anthelmintic activity against Megascoplex konkanensis ICARBC 211 assessed as mean paralyzing time; assay type: functional; summary of the method: as §5
Aspergillus niger = experiment: Antifungal activity against Aspergillus niger MUCC 177 after 48 hrs by disc diffusion method; assay type: functional; summary of the method: as §2
[15] = Anthelmintic activity against Megascoplex konkanensis ICARBC 211 assessed as mean death time; assay type: functional; summary of the method: as §5
Pontoscolex corethrurus [16] = experiment: Anthelmintic activity against Pontoscolex corethrurus ICARBC 408 assessed as mean death time; assay type: functional; summary of the method: as §6
Escherichia coli [17] = experiment: Antibacterial activity against Escherichia coli NCIM 2065 after 18 hrs by tube dilution method; assay type: functional; details: NCIM 2065, 18 h
Escherichia coli [18] = experiment: Antibacterial activity against Escherichia coli NCIM 2065 after 18 hrs by disc diffusion method; assay type: functional; summary of the method: as §1
Microsporum audouinii [19] = experiment: Antifungal activity against Microsporum audouinii MUCC 545 after 48 hrs by disc diffusion method; assay type: functional; summary of the method: as §2
Bacillus subtilis [20] = experiment: Antibacterial activity against Bacillus subtilis NCIM 2063 after 18 hrs by disc diffusion method; assay type: functional; summary of the method: as §1

Structure (SMILES)	inhibition zone (IZ) (Staphylococcus aureus [1]) [mm]	inhibition zone (IZ) (Candida albicans [2]) [mm]	MIC (Candida albicans [3]) [µg/mL]	MIC (Microsporum audouinii [4]) [µg/mL]	MIC (Bacillus subtilis [5]) [µg/mL]	MIC (Trichophyton benhamiae [6]) [µg/mL]	MIC (Staphylococcus aureus [7]) [µg/mL]	Time (Pontoscolex corethrurus [8]) [min]	inhibition zone (IZ) (Pseudomonas aeruginosa [9]) [mm]	MIC (Pseudomonas aeruginosa [10]) [µg/mL]	Time (Eudrilus [11]) [min]	inhibition zone (IZ) (Trichophyton benhamiae [12]) [mm]	Time (Eudrilus [13]) [min]	TIME [14] [h]	inhibition zone (IZ) (Aspergillus niger) [mm]	TIME [15] [h]	Time (Pontoscolex corethrurus [16]) [min]	MIC (Escherichia coli [17]) [µg/mL]	inhibition zone (IZ) (Escherichia coli [18]) [mm]	inhibition zone (IZ) (Microsporum audouinii [19]) [mm]	other results
Cc1cc2nc(-c3ccc(O)c(C(=O)N[C@@H](Cc4c[nH]c5ccccc45)C(=O)N[C@@H](C)C(=O)N[C@@H](Cc4ccc(O)cc4)C(=O)O)c3)[nH]c2cc1C	11	18	6 (≈ 8.54 µM)	12.5 (≈ 17.8 µM)	12.5 (≈ 17.8 µM)	6 (≈ 8.54 µM)	12.5 (≈ 17.8 µM)	17.02	22	6 (≈ 8.54 µM)	23.98	15	13.25	0.224	17	0.377	29.19	12.5 (≈ 17.8 µM)	18	12	inhibition zone (IZ) (Bacillus subtilis [20]): 16 mm
COC(=O)[C@H](Cc1c[nH]c2ccccc12)NC(=O)c1cc(I)c(-c2nc3cc(C)c(C)cc3[nH]2)c(I)c1	12	18	6 (≈ 8.35 µM)	12.5 (≈ 17.4 µM)	6 (≈ 8.35 µM)	6 (≈ 8.35 µM)	12.5 (≈ 17.4 µM)	17.1	25	6 (≈ 8.35 µM)	24.02	12	13.5	0.217	19	0.371	29.29	12.5 (≈ 17.4 µM)	19	9	inhibition zone (IZ) (Bacillus subtilis [20]): 16 mm
Cc1cc2nc(-c3ccc(C(=O)N[C@@H](CC(C)C)C(=O)NCC(=O)O)cc3)[nH]c2cc1C	10	19	6 (≈ 13.7 µM)	25 (≈ 57.3 µM)	6 (≈ 13.7 µM)	6 (≈ 13.7 µM)	12.5 (≈ 28.6 µM)	36.61	23	6 (≈ 13.7 µM)	40.24	14	32.8	0.438	17	0.671	48.39	12.5 (≈ 28.6 µM)	17	11	inhibition zone (IZ) (Bacillus subtilis [20]): 13 mm
O=C(O)CNC(=O)CNC(=O)c1cc(-c2nc3ccc([N+](=O)[O-])cc3[nH]2)ccc1O	9	18	6 (≈ 14.5 µM)	6 (≈ 14.5 µM)	25 (≈ 60.5 µM)	6 (≈ 14.5 µM)	12.5 (≈ 30.2 µM)	31.18	22	6 (≈ 14.5 µM)	36.7	16	25.5	0.451	17	0.601	42.26	12.5 (≈ 30.2 µM)	16	13	inhibition zone (IZ) (Bacillus subtilis [20]): 9 mm
COC(=O)[C@H](CCCNC(=N)N[N+](=O)[O-])NC(=O)c1ccc(-c2nc3cc(C)c(C)cc3[nH]2)cc1	9	15	12.5 (≈ 26 µM)	12.5 (≈ 26 µM)	12.5 (≈ 26 µM)	12.5 (≈ 26 µM)	25 (≈ 51.9 µM)	21.65	23	6 (≈ 12.5 µM)	28.21	12	18.67	0.309	15	0.443	35.22	12.5 (≈ 26 µM)	17	8	inhibition zone (IZ) (Bacillus subtilis [20]): 14 mm
CC[C@H](C)[C@H](NC(=O)CNC(=O)c1cc(I)c(-c2nc3cc(C)c(C)cc3[nH]2)c(I)c1)C(=O)NCC(=O)N[C@H](C(=O)OC)[C@@H](C)O (X3-GIGT-OMe)	12	13	12.5 (≈ 14.5 µM)	25 (≈ 29.1 µM)	6 (≈ 6.97 µM)	25 (≈ 29.1 µM)	12.5 (≈ 14.5 µM)	57.67	22	6 (≈ 6.97 µM)	70.54	9	38.45	0.602	18	1.08	82.3	12.5 (≈ 14.5 µM)	17	9	inhibition zone (IZ) (Bacillus subtilis [20]): 15 mm
Cc1cc2nc(-c3ccc(C(=O)N[C@@H](CCCNC(=N)N[N+](=O)[O-])C(=O)O)cc3)[nH]c2cc1C	11	17	12.5 (≈ 26.7 µM)	12.5 (≈ 26.7 µM)	12.5 (≈ 26.7 µM)	12.5 (≈ 26.7 µM)	25 (≈ 53.5 µM)	21.51	25	6 (≈ 12.8 µM)	38.12	14	18.38	0.302	16	0.438	34.96	12.5 (≈ 26.7 µM)	19	10	inhibition zone (IZ) (Bacillus subtilis [20]): 15 mm
